# An excerpt weighted towards active compounds, which were near 3.5% of everything screened.
# MrgX1 ag: agonists of human MrgX1 receptor; MrgX1-HEK293 cells, Fluo-4 calcium fluorescence, agonist mode; active compounds read high; 310,000 tested, 0.44% active; AID 588627; Q96LB2; B-score at 10 µM;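 active = calcium response B-score plate-corrected fluorescence ratio at least 3 library SD, with starting fluorescence B-score inside 5 SD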
# Target sequence (Q96LB2 whole entry, looked up): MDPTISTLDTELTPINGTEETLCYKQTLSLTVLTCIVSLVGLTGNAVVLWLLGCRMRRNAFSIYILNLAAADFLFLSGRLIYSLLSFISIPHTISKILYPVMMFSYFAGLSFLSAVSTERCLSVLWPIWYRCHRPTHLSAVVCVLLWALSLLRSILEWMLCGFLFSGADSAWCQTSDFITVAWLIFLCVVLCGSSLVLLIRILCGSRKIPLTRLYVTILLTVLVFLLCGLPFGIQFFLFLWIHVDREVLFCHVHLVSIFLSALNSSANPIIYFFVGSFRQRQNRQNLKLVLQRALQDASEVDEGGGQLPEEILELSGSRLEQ
#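 System: HEK293 cells stably expressing human MrgX1 receptor; Dosing: test compound in the initial addition of three; Schedule: overnight plating, then 30 min 37 °C plus 30 min room-temperature dye loading; Detection: kinetic calcium dye fluorescence, Fluo-4 NW; Controls: per-plate positive and negative controls for Z′ factor.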
# RGS4 pot: potentiators or activators of RGS4; HEK293 M3R/inducible RGS4, carbachol calcium flux Fluo4; active compounds read low; B-score at 10 µM; 310,000 tested, 0.92% active; AID 463111;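 active = B-score of the integrated calcium signal more than 4 SD below the library mean, with starting fluorescence not abnormally high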;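 also: negative B-score means reduced calcium response which marks RGS4 activation or potentiation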
#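 Detection: kinetic calcium fluorescence imaging with Fluo4-AM dye, 2 µM / Material: HEK293 cells with stable M3R and inducible RGS4 / Schedule: recording 10 s baseline at 1 Hz, 100 s post-agonist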
# MrgX1 antagonist: human MrgX1 receptor antagonism, primary screen; B-score at 10 µM; MRGX1-HEK293 calcium flux, Fluo-4, BAM8-22 antagonism; active compounds read low; Q96LB2; 310,000 tested, 1.3% active;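 active = calcium-response B-score plate-corrected more than 3 library SD below zero, starting fluorescence within 5 deviations, no agonist response on first addition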;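 also: peak minus trough fluorescence over baseline after final BAM8-22 challenge near maximal dose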
# RGS4 inh: human RGS4 inhibition. P49798. B-score at 10 µM. HEK293 M3R/RGS4 inducible, Fluo-4 calcium flux; active compounds read high; triggered by carbachol at its EC20. 310,000 tested, 0.45% active;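 active = B-score, a plate-corrected calcium signal, over three deviations above library mean, with baseline fluorescence within five deviations of library mean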;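 also: RGS4 expression induced by doxycycline in cells with stable M3 receptor; B-score is computed from the integrated fluorescence ratio over baseline after carbachol; higher B-score means a larger calcium signal and so more RGS4 inhibition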
# Target sequence (P49798 whole entry, looked up): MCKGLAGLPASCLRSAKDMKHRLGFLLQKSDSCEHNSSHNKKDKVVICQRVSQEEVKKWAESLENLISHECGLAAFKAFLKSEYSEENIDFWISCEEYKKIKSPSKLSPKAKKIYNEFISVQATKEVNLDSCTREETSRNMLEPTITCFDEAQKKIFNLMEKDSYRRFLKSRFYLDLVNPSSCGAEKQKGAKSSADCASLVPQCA
# MrgX1 PAM: allosterically activates human MrgX1 receptor signaling | 310,000 tested, 0.63% active | B-score at 10 µM | MrgX1-HEK293, Fluo-4 calcium flux, FDSS; active compounds read high | Q96LB2;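 active = plate-corrected calcium response at least 3 library SD above typical, normal starting fluorescence, not activating the receptor alone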;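 also: compound read alongside a low EC10 to EC30 dose of BAM8-22 agonist; peak minus trough fluorescence over baseline measured at the second addition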
# MrgX1 ant reconf: confirmation of human MrgX1 receptor antagonists. shares compounds with MrgX1 antagonist. MrgX1-HEK293, BAM8-22 calcium flux, Fluo-4; active compounds read low. AID 602420. 2,300 tested, 19% active. remaining BAM8-22 calcium response % of control (active compounds read low), % at 10 µM;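 active = remaining agonist calcium response no higher than 100% minus 3 SD of agonist-only control wells, with starting fluorescence near control levels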;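 also: agonist BAM8-22 given at a near maximal EC90 to ECmax level; peak minus minimum fluorescence divided by baseline after agonist addition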
# HEK293 Ca flux: MrgX1 antagonist counter-screen hit in parental HEK293 cells; shares compounds with MrgX1 antagonist; Fluo-4 calcium fluorescence, FDSS; fluorescence ratio F(max-min)/F0 at 10 µM; 4,000 tested, 2% active; AID 624111;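 active = duplicate-averaged calcium fluorescence ratio at least three times the standard deviation of buffer wells, a nonspecific response in parental cells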
# HEK293 Ca counter: counter-screen for MrgX1 allosteric activators: effect in parental HEK293 cells; shares compounds with MrgX1 antagonist; parental HEK293 calcium flux, Fluo-4 fluorescence ratio; active compounds read high; fluorescence ratio F(max-min)/F0 at 10 µM; 4,000 tested, 0.4% active;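 active = calcium fluorescence ratio, averaged over duplicates, at least 3 SD of the buffer-well ratio, meaning a nonspecific response in receptor-free cells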;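 also: untransfected parental HEK293 lacking MrgX1 used as counterscreen for MrgX1 allosteric activators; fluorescence change taken during the second addition on a kinetic imager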
# HEK293 Ca cntr2: counter-screen for MrgX1 activators: effect in parental HEK293 cells; shares compounds with MrgX1 antagonist; Fluo-4 calcium fluorescence (FDSS); active compounds read high; fluorescence ratio F(max-min)/F0 at 10 µM; 4,000 tested, 8.7% active; AID 624115;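 active = calcium fluorescence ratio at least three times the spread of buffer wells, meaning a non-specific response in parental cells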
# An asterisk follows results filed as active; i = inactive; · = not tested or not shown; ! = not active in a repeat.
SMILES,MrgX1 ag,RGS4 pot,MrgX1 antagonist,RGS4 inh,MrgX1 PAM,MrgX1 ant reconf,HEK293 Ca flux,HEK293 Ca counter,HEK293 Ca cntr2
O=S1(=O)CCOC[C@H](c2ccccc2)N1Cc1ccccc1F,i,i,-6.5*,i,i,i,i,i,i
O=C1CCc2cc(S(=O)(=O)N3CCN(c4ccccc4F)CC3)ccc2N1,i,i,-4.99*,i,i,i,i,i,i
COc1ccc(-c2csc(NC(=O)c3ccccc3NS(=O)(=O)c3ccc(F)c(F)c3)n2)cc1,i,i,-6.55*,i,i,63.3%*,i,i,50.6*
Cc1cccc(NC(=S)NC(C)CCc2ccccc2)c1 (stereo not drawn),i,i,-7.76*,i,i,i,i,i,i
CCOc1ccccc1CN1CCNC(=O)C1CC(=O)N(C)Cc1cnccn1 (stereo not drawn),i,i,i,i,i,·,·,·,·
Cc1ccc(Nc2ncccc2C(=O)NCc2cccs2)c(C)c1,i,i,i,i,i,·,·,·,·
CC(C)n1nc(C(=O)Nc2nc3ccc(S(C)(=O)=O)cc3s2)c2ccccc2c1=O,i,i,i,i,i,·,·,·,·
Cc1ccc(N(CN2C(=O)C3C4CCC(C4)C3C2=O)C(=O)c2ccco2)cc1 (stereo not drawn),i,i,i,i,i,·,·,·,·
O=C1C(Cl)=C(NCCCO)C(=O)c2ccccc21,i,i,i,i,i,·,·,·,·
Cc1nc(CNS(=O)(=O)c2ccccc2F)cs1,i,i,-4.58*,i,i,i,i,i,i
COC(=O)[C@@]1(Cc2ccc(OC)cc2)[C@H]2c3cc(C(=O)N(C)C)n(Cc4c(CO)[nH]cc(C)c4=O)c3C[C@H]2CN1C(=O)c1ccccc1,i,i,i,i,i,·,·,·,·
OCCCNc1cc(-c2ccnc(Nc3cccc(Cl)c3)n2)ccn1,i,i,-4.91*,i,i,59.8%*,i,i,i
Cc1cccc(NC(=O)Nc2c(C)n(C)n(-c3ccccc3)c2=O)c1C,i,i,i,i,i,·,·,·,·
OCCNc1nc(Nc2ccc(Br)cc2)nc2ccccc12,i,i,-6.87*,i,i,73.5%*,i,i,i
Nn1c(SCC(=O)Nc2ccc3c(c2)OCCO3)nncc1=O,i,i,i,i,i,·,·,·,·
CCOC(=O)N1c2ccccc2Sc2ccccc21,i,i,i,i,i,·,·,·,·
O=C1c2ccccc2C(=O)N1Nc1ccccc1,i,i,i,i,i,·,·,·,·
COc1cccc(-c2nc(CS(=O)(=O)CC(=O)Nc3cc(OC)ccc3OC)c(C)o2)c1,i,i,i,i,i,·,·,·,·
CCOC(=O)CCc1c(C)nc2cc(C3CCCN(C(=O)OC(C)(C)C)C3)[nH]n2c1=O (stereo not drawn),i,·,-5.38*,·,i,i,i,i,i
c1ccc(-c2csc3ncnc(NCc4ccccn4)c23)cc1,i,i,-5.61*,i,i,i,i,i,i
CCN(Cc1ccccc1)c1ccc(/C=C(\C#N)c2ccccn2)cc1,i,i,i,i,i,·,·,·,·
CCCc1cc(=O)oc2cc(C)cc(OCC(=O)N3CCC(C(N)=O)CC3)c12,i,i,-4.95*,i,i,i,i,i,i
COc1ccc(C2=C(Nc3ccc(F)cc3)c3ccccc3C2=O)cc1,i,i,i,i,i,·,·,·,·
N#CCSc1nnc(Cc2cccs2)n1C1CCCCC1,i,i,-4.75*,i,i,i,i,i,i
COc1cc2c(C)nc3c(cnn3-c3ccccc3)c2cc1OC,i,i,i,i,i,·,·,·,·
SMILES,MrgX1 ag,RGS4 pot,MrgX1 antagonist,RGS4 inh,MrgX1 PAM,MrgX1 ant reconf,HEK293 Ca flux,HEK293 Ca counter,HEK293 Ca cntr2
Cc1ccc(NC(=O)Nc2ccc(F)cc2)cc1Cl,i,i,-6.07*,i,i,71.2%*,i,i,i
COC(=O)c1cc(OC)c(OC)cc1NC(=S)N1CCN(C)CC1,i,i,i,i,i,·,·,·,·
CC1(c2cc(C(F)(F)F)n3nc(C(=O)O)cc3n2)CC1,i,i,i,i,i,·,·,·,·
Cc1ccc(NC(=O)COc2nsnc2N2CCOCC2)cc1Cl,i,i,i,i,i,·,·,·,·
O=C(O)CCSc1ccc2ccccc2n1,i,i,-6.73*!,i,i,i,i,i,i
COc1cc(NC(=O)c2nccnc2C(=O)O)cc(OC)c1,i,i,-6.02*,i,i,i,i,i,i
Cc1cc(C)n(-c2nnc(C)n2N)n1,i,i,-5.92*,i,i,85.3%*,i,i,i
CC(=O)Oc1c(-c2ccc(Br)o2)oc2ccccc2c1=O,i,i,-5.49*,i,i,i,i,i,i
COCCNC(=O)C(=O)NCC1OCCN1C(=O)c1ccc(Cl)cc1 (stereo not drawn),i,i,-5.63*,i,i,i,i,i,i
CC1CC(C)CN(C(=O)c2cc(-c3ccncc3)nc3ccccc23)C1 (stereo not drawn),i,i,i,i,i,·,·,·,·
COc1cccc(/C=C/C(=O)c2cccc([N+](=O)[O-])c2)c1OC,i,i,i,i,i,·,·,·,·
CC1CCN(C(=O)c2[nH]cnc2C(=O)N[C@@H](Cc2ccccc2)C(=O)OC(C)(C)C)CC1,i,i,-7.01*,i,i,i,i,i,i
CNC(=O)CSc1nnc(-c2cccnc2)n1-c1ccc(C)cc1,i,i,-5.64*,i,i,i,i,i,i
COc1ccc(CNC(=O)CN(C(=O)c2cc3sccc3n2C)C2CCCC2)cc1,i,i,i,i,i,·,·,·,·
CC1CN(C(=O)Nc2ccc(Br)cc2Cl)CC(C)O1 (stereo not drawn),i,i,-6.38*,i,i,i,i,i,i
